Measured values: PMC5060091 (ChemMedChem, 2016)
≈ marks a conversion by molar mass, not a printed value. Read-outs that look alike come from different tables or passages of the source. Blank lines part the entries; values can stand above or below the compound they belong to.

Legend:
[1] = tested on: C. albicans ATCC 10231 (strain A); test: ROS induction assay; type: cell-based, Candida albicans; settings: 1× and 2× MIC, 1-h treatment; H2O2 1 mM
Summary of the method: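 C. albicans ATCC 10231 cells were incubated 1 h at 37 °C with test compound at 1× or 2× MIC, with no drug (negative control), or with 1 mM H₂O₂ (positive control). DCFH-DA (40 µg/mL) was then added. ROS were detected and imaged by fluorescence microscopy.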

C. albicans ATCC 64124 [2] = test: MIC, broth dilution, strain B; type: cell-based, Candida albicans; settings: Candida albicans
Summary of the method: (§1)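 Broth dilution MIC assay on the Candida panel: C. albicans strains A–G, C. glabrata (H), C. krusei (I) and C. parapsilosis (J). Test compounds were delivered in DMSO, with DMSO kept below 1% in the assay. The MIC is reported in µg/mL, with µM in parentheses. Reference antifungals (a polyene and four azoles) were run alongside.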

[3] = tested on: Aspergillus nidulans ATCC 38163; test: MIC, broth dilution, strain L; type: cell-based; settings: Aspergillus nidulans
[4] = tested on: C. albicans ATCC MYA-1237(R); test: MIC, broth dilution, strain F; type: cell-based, Candida albicans; settings: Candida albicans
Summary of the method: as §1

[5] = tested on: C. albicans ATCC MYA-2310(S); test: MIC, broth dilution, strain E; type: cell-based, Candida albicans; settings: Candida albicans
Summary of the method: as §1

[6] = tested on: Aspergillus terreus ATCC MYA-3633; test: MIC, broth dilution, strain M; type: cell-based; settings: Aspergillus terreus
[7] = tested on: C. albicans ATCC 90819(R); test: MIC, broth dilution, strain D; type: cell-based, Candida albicans; settings: Candida albicans
Summary of the method: as §1

[8] = tested on: C. albicans ATCC MYA-2876(S); test: MIC, broth dilution, strain C; type: cell-based, Candida albicans; settings: Candida albicans
Summary of the method: as §1

[9] = tested on: Candida albicans ATCC 10231; test: MIC, broth dilution, strain A; type: cell-based; settings: Candida albicans
Summary of the method: as §1

[10] = tested on: Aspergillus strains (K–M); test: MIC against Aspergillus strains; type: cell-based; settings: read-out: MIC values against Aspergillus strains
[11] = tested on: C. albicans ATCC MYA-1003(R); test: MIC, broth dilution, strain G; type: cell-based, Candida albicans; settings: Candida albicans
Summary of the method: as §1

[12] = tested on: C. albicans ATCC 90819(R); settings: strain D; azoles; previously reported; cited from earlier work
C. albicans ATCC 64124 [13] = settings: strain B; azoles; previously reported; cited from earlier work
[14] = tested on: C. albicans ATCC MYA-2310(S); settings: strain E; azoles; previously reported; cited from earlier work
[15] = tested on: C. albicans ATCC MYA-2876(S); settings: strain C; azoles; previously reported; cited from earlier work
[16] = read-out: MIC (MIC-2) in µM (parentheses)

Structure (SMILES): OO [H2O2]
ROS induction (DCFH-DA fluorescence) [1]: highly fluorescent

MIC (C. albicans ATCC 64124 [2]; ATCC64124, read-out: MIC (MIC-2)): > 31.2 µg/mL
MIC (C. albicans ATCC 64124 [2]; ATCC64124, read-out: MIC (MIC-2) in µM (parentheses)): > 89.3 µM
MIC ([3]; ATCC38163, read-out: MIC (MIC-0)): 0.03 µg/mL
MIC ([3]; ATCC38163, read-out: MIC (MIC-0) in µM (parentheses)): 0.09 µM
MIC ([4]; read-out: MIC (MIC-2)): 0.975 µg/mL
MIC [4, 16]: 2.79 µM
MIC ([5]; read-out: MIC (MIC-2)): 1.95 µg/mL
MIC [5, 16]: 5.58 µM
MIC ([6]; read-out: MIC (MIC-0)): 0.12 µg/mL
MIC ([6]; read-out: MIC (MIC-0) in µM (parentheses)): 0.34 µM
MIC ([7]; ATCC90819, read-out: MIC (MIC-2)): 1.95 µg/mL
MIC ([7]; ATCC90819, read-out: MIC (MIC-2) in µM (parentheses)): 5.58 µM
MIC ([8]; read-out: MIC (MIC-2)): 0.975 µg/mL
MIC [8, 16]: 2.79 µM
MIC ([9]; ATCC10231, read-out: MIC (MIC-2)): 7.8 µg/mL
MIC ([9]; ATCC10231, read-out: MIC (MIC-2) in µM (parentheses)): 22.3 µM
MIC [10]: 0.03 to 0.24 µg/mL (≈ 0.0859 to 0.687 µM)
MIC ([11]; read-out: MIC (MIC-2)): 7.8 µg/mL
MIC [11, 16]: 22.3 µM
Structure (SMILES): C[C@@H](c1ncncc1F)[C@](O)(Cn1cncn1)c1ccc(F)cc1F [VOR, voriconazole]

Structure (SMILES): OC(Cn1cncn1)(Cn1cncn1)c1ccc(F)cc1F [FLC, fluconazole]
MIC (MIC-2) [12]: > 125 µg/mL
MIC (MIC-2) in µM (parentheses) [12]: > 408 µM
MIC (MIC-2) (C. albicans ATCC 64124 [13]): > 125 µg/mL
MIC (MIC-2) in µM (parentheses) (C. albicans ATCC 64124 [13]): > 408 µM
MIC (MIC-2) [14]: > 125 µg/mL
MIC (MIC-2) in µM (parentheses) [14]: > 408 µM
MIC (MIC-2) [15]: 15.6 µg/mL (≈ 50.9 µM)
MIC (MIC-2) in µM (parentheses) [15]: 51.0 µM (≈ 15.6 µg/mL)
